Legend:
L1210 [1] = experiment: Antitumor activity was determined against the ip implanted L1210 leukemia in mice by change in […] at 300 mg/kg (treatment of 1qd schedule) dosage; assay type: functional, Mus musculus; settings: route intraperitoneal
Procedure, shortened: (§1)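 DBA/2J mice, 6 per group (wt 23-28 g), inoculated ip with 1×10^6 L1210 cells on day 0. Treatment was given ip in 0.9% NaCl with 0.5% Tween-80, starting 24 h later. Weight change was taken on day 8. Mice were observed daily until death or 45 days. Median survival T/C and %ILS = (T/C − 1) × 100 came from survivors per NCI protocols, and 45-day survivors were counted.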

L1210 [2] = experiment: Antitumor activity was determined against the ic implanted L1210 lymphoid leukemia in mice by percent median survival rate (treated/control) at 80 mg/kg (1-5qd treatment schedule) dosage; 22.0/8.0; assay type: functional, Mus musculus
L1210 [3] = experiment: Antitumor activity against ip implanted L1210 leukemia in mice expressed as active dose range (1 qd treatment schedule) required to produce increase in life span by >25% was determined; Range is 50-400; assay type: functional, Mus musculus
Procedure, shortened: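 DBA/2J mice, groups of 6 (23-28 g), were inoculated ip with 1 × 10^6 L1210 cells on day 0. Dosing was ip from 24 h, in 0.9% NaCl with 0.5% Tween-80 (sonicated solution or suspension). Mice were observed daily until death or day 45. Median survival T/C followed NCI protocols, and ILS = (T/C − 1) × 100. Active range means doses giving ILS ≥25%; optimal dose means greatest ILS.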

P388 [4] = experiment: Antitumor activity was determined against the ip implanted P388 leukemia in mice by 45-day survivors in mice at 500 mg/kg (1 qd treatment schedule) dosage; assay type: functional, Mus musculus; settings: route intraperitoneal
Procedure, shortened: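 DBA/2J mice, 23-33 g, in groups of 6, were inoculated ip with 1×10^6 P388 cells on day 0. Dosing was ip from 24 h on the stated schedules, in 0.9% NaCl with 0.5% Tween-80 (sonicated solution or suspension). Survival was followed daily until death or 45 days. Median T/C was calculated from survivors per NCI protocols, with ILS = (T/C − 1) × 100.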

Glioblastoma cell line = experiment: Compound was tested for the inhibition of glioblastoma; assay type: functional, cell-based; settings: Homo sapiens
Procedure, shortened: (§2)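 Human leukemia and solid tumor cells in culture were exposed to compound for 48 h. Viability was scored by trypan blue dye exclusion. IC50 (50% inhibition) was estimated from response curves of three separate experiments.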

HL-60 = experiment: Compound was tested for the inhibition of human HL60 Leukemia; assay type: functional, cell-based; procedure, shortened: as §2
L1210 [5] = experiment: Antitumor activity was determined against the ip implanted L1210 leukemia in mice by percent median survival rate (treated/control) at 400 mg/kg (treatment of 1qd schedule) dosage; 9.5/8.0; assay type: functional, Mus musculus; settings: route intraperitoneal
Procedure, shortened: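 DBA/2J mice, 23-28 g, in groups of 6, were inoculated ip with 1×10^6 L1210 cells on day 0. Dosing was ip starting 24 h later on the stated daily schedules. Conjugates were given as sonicated solutions and reference prodrugs as suspensions in 0.9% NaCl with 0.5% Tween-80. Mice were observed daily until death or 45 days. Median survival T/C was calculated from survivors per NCI protocols.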

L1210 [6] = experiment: Antitumor activity was determined against the ic implanted L1210 lymphoid leukemia in mice by change in […] at 300 mg/kg (treatment of 1-5qd schedule) dosage; assay type: functional, Mus musculus
Procedure, shortened: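 DBA/2J mice, 6 per group (wt 26-32 g), inoculated ic with 1×10^5 L1210 cells on day 0. Dosing ip began 24 h after inoculation, with a sonicated solution or suspension in 0.9% NaCl containing 0.5% Tween-80, given over a range of doses. Animals were followed daily until death. Body weight change, median survival T/C, and %ILS = (T/C − 1) × 100 were computed from survivors per NCI protocols.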

L1210 [7] = experiment: Antitumor activity was determined against the ip implanted L1210 leukemia in mice by change in […] at 400 mg/kg (treatment of 1-5qd schedule) dosage; assay type: functional, Mus musculus; settings: dose 200 mg/kg; route intraperitoneal; in the assay text read “200 mg/kg” for “400 mg/kg”; procedure, shortened: as §1
L1210 [8] = experiment: Antitumor activity was determined against the ip implanted L1210 leukemia in mice by percent median survival rate (treated/control) at 200 mg/kg (treatment of 1-5qd schedule) dosage; 17.0/7.0; assay type: functional, Mus musculus; settings: route intraperitoneal
Procedure, shortened: (§3)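 DBA/2J mice in groups of 6 (wt 23-28 g) were inoculated ip with 1×10^6 L1210 cells on day 0. Dosing was ip from 24 h, in 0.9% NaCl with 0.5% Tween-80 (conjugates sonicated), across a range of doses. Mice were observed daily until death or 45 days. Median T/C was computed from survivors per NCI protocols, and ILS = (T/C − 1)×100.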

L1210 [9] = experiment: Antitumor activity was determined against the ip implanted L1210 leukemia in mice by percent increase in life span at 200 mg/kg (treatment of 1-5qd schedule) dosage; assay type: functional, Mus musculus; settings: route intraperitoneal; procedure, shortened: as §3
P388 [10] = experiment: Antitumor activity was determined against the ip implanted P388 leukemia in mice by percent median survival rate (treated/control) at 500 mg/kg (treatment of 1qd schedule) dosage; 15.0/11.0; assay type: functional, Mus musculus; settings: route intraperitoneal
P388 [11] = experiment: Antitumor activity was determined against the ip implanted P388 leukemia in mice by range in survival days at 500 mg/kg (treatment of 1qd schedule) dosage; Range is 14-15; assay type: functional, Mus musculus; settings: route intraperitoneal
L1210 [12] = experiment: Antitumor activity was determined against the ic implanted L1210 lymphoid leukemia in mice by median survival time at 100 mg/kg (treatment of 1-9qd schedule) dosage; 14/7.0
L1210 [13] = experiment: Antitumor activity against the ic implanted L1210 lymphoid leukemia in mice expressed as optimal dose (1, 5, 9qd treatment schedule) required to produce greatest increase in life span was determined; assay type: functional, Mus musculus
Procedure, shortened: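 DBA/2J mice, groups of 6 (26-32 g), got 1 × 10^5 L1210 cells ic on day 0. Dosing was ip starting 24 h later, as a sonicated solution or suspension in 0.9% NaCl with 0.5% Tween-80, over a wide dose range. Mice were followed daily until death. Median survival T/C was taken from survivors per NCI protocols, and ILS = (T/C − 1) × 100. Active range means doses giving ILS ≥25%; optimal dose means greatest ILS.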

L1210 [14] = experiment: Antitumor activity was determined against the ic implanted L1210 lymphoid leukemia in mice by range in survival days at 167 mg/kg (treatment of 1, 5, 9qd schedule) dosage; Range is 14-22; assay type: functional, Mus musculus
L1210 [15] = experiment: Antitumor activity was determined against the ip implanted L1210 leukemia in mice by change in […] at 80 mg/kg (treatment of 1-5qd schedule) dosage; assay type: functional, Mus musculus; settings: route intraperitoneal; procedure, shortened: as §1
P388 [16] = experiment: Antitumor activity was determined against the ip implanted P388 leukemia in mice by range in survival days at 133 mg/kg (treatment of 1,5,9qd schedule) dosage; Range is 23->45; assay type: functional, Mus musculus; settings: route intraperitoneal
P388 [17] = experiment: Antitumor activity was determined against the ip implanted P388 leukemia in mice by percent median survival rate (treated/control) at 67 mg/kg (treatment of 1,5,9qd schedule) dosage; 25.5/11.0; assay type: functional, Mus musculus; settings: route intraperitoneal

## CCCCCCCCCCCCCCCC(=O)OC[C@H](COP(=O)(O)OP(=O)(O)OC[C@H]1O[C@@H](n2ccc(N)nc2=O)[C@@H](O)[C@@H]1O)OC(=O)CCCCCCCCCCCCCCC
L1210 [1]
  Weight change: -0.62 g mouse-1
L1210 [2]
  median survival time: 22 days
L1210 [3]
  Active dose range: 50 mg/kg/day
P388 [4]
  Survivors: 4

## Nc1ccn([C@@H]2O[C@H](CO)[C@@H](O)[C@@H]2O)c(=O)n1 [CYTARABINE]
Glioblastoma cell line
  IC50: > 100000 nM
HL-60
  IC50: 130 nM
L1210 [5]
  T/C: 9.5%
L1210 [6]
  Weight change: -6.1
L1210 [7]
  Weight change: -2.9 g mouse-1
L1210 [8]
  median survival time: 17 days
L1210 [9]
  ILS: 143
P388 [10]
  T/C: 15%
P388 [11]
  Range: 14
L1210 [12]
  median survival time: 14 days

## CCCCCCCCCCCCCCCCOCC(COP(=O)(O)OP(=O)(O)OC[C@H]1O[C@@H](n2ccc(N)nc2=O)[C@@H](O)[C@@H]1O)OC(=O)CCCCCCCCCCCCCCC (mixture of isomers)
L1210 [13]
  Optimal dose: 167 mg
L1210 [14]
  Range: 14
L1210 [15]
  Weight change: 0.33 g mouse-1
P388 [16]
  Range: 23

## CCCCCCCCCCCCCCCCCCOCC(COP(=O)(O)OP(=O)(O)OC[C@H]1O[C@@H](n2ccc(N)nc2=O)[C@@H](O)[C@@H]1O)OC(=O)CCCCCCCCCCCCCCC (mixture of isomers)
P388 [17]
  T/C: 25.5%
